In article PMC3799459 (Nucleic Acids Research, 2013):
Values belong to the molecule of their own block, whether it stands above or below them.

Assays:
[1] = biological target: T1, DNMT1 (Homo sapiens, UniProt P26358); test: SAM-competition assay on DNMT1; format: biochemical; settings: SAM 0.5-15 µM, DNA duplex 1.0 µM, inhibitor IC10 to IC80
Method in brief: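 DNMT1 Flashplate SPA in HEPES pH 7.2 buffer, 37°C, 2 h. [methyl-3H]SAM (0.6 TBq/mmol, isotopic dilution 1*:1) varied 0.5–15 µM at fixed 1.0 µM biotinylated DNA duplex. Test compound adjusted from IC10 to IC80 for each SAM level. IC50 at each SAM concentration from sigmoidal variable-slope fit; apparent kinetic constants per compound concentration by Michaelis–Menten fitting.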

[2] = biological target: human DNMT3A (DNMT3A-C) (Homo sapiens, UniProt Q9Y6K1); test: DNMT3A Flashplate SPA inhibition assay; format: biochemical
[3] = biological target: T1, DNMT1; test: DNA-competition assay on DNMT1; format: biochemical; settings: DNA duplex 0.05-1.0 µM, SAM 15 µM (1*:2), inhibitor IC10 to IC80
Method in brief: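 Streptavidin Flashplate SPA with DNMT1 in HEPES pH 7.2 reaction buffer (EDTA, KCl, BSA), 37°C for 2 h. Biotinylated DNA duplex varied 0.05–1.0 µM; [methyl-3H]SAM (0.6 TBq/mmol) fixed at 15 µM, isotopic dilution 1*:2. Test compound adjusted from IC10 to IC80 at each DNA level. IC50 per DNA concentration from sigmoidal variable-slope fit; apparent kinetic constants from Michaelis–Menten fits at each compound concentration.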

[4] = biological target: M.SssI (Spiroplasma monobiae, UniProt P15840); test: M.SssI Flashplate SPA inhibition assay; format: biochemical, bacterial
Method in brief: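 Purchased M.SssI at 100 nM with 0.3 µM biotinylated non-methylated duplex and 1 µM SAM/[methyl-3H]SAM mix (3:1) in 1X NEBuffer 2; test compound ≤1% DMSO; 1 h at 37°C. Stopped in streptavidin Flashplate with 20 µM SAH, Tris-HCl pH 7.4; 1 h RT binding, Tween washes, scintillation cpm. %inhibition vs no-enzyme and no-compound controls; sigmoidal fit; two experiments in duplicate.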

[5] = biological target: T1, DNMT1; test: DMSO tolerance of the DNMT1 Flashplate assay; format: biochemical
[6] = biological target: T1, DNMT1; test: Km determination of DNMT1 substrates; format: biochemical; settings: read-out: Km of DNA for DNMT1; DNA 0.05-1.0 µM, 15 µM SAM

T1 sequence (P26358 whole entry): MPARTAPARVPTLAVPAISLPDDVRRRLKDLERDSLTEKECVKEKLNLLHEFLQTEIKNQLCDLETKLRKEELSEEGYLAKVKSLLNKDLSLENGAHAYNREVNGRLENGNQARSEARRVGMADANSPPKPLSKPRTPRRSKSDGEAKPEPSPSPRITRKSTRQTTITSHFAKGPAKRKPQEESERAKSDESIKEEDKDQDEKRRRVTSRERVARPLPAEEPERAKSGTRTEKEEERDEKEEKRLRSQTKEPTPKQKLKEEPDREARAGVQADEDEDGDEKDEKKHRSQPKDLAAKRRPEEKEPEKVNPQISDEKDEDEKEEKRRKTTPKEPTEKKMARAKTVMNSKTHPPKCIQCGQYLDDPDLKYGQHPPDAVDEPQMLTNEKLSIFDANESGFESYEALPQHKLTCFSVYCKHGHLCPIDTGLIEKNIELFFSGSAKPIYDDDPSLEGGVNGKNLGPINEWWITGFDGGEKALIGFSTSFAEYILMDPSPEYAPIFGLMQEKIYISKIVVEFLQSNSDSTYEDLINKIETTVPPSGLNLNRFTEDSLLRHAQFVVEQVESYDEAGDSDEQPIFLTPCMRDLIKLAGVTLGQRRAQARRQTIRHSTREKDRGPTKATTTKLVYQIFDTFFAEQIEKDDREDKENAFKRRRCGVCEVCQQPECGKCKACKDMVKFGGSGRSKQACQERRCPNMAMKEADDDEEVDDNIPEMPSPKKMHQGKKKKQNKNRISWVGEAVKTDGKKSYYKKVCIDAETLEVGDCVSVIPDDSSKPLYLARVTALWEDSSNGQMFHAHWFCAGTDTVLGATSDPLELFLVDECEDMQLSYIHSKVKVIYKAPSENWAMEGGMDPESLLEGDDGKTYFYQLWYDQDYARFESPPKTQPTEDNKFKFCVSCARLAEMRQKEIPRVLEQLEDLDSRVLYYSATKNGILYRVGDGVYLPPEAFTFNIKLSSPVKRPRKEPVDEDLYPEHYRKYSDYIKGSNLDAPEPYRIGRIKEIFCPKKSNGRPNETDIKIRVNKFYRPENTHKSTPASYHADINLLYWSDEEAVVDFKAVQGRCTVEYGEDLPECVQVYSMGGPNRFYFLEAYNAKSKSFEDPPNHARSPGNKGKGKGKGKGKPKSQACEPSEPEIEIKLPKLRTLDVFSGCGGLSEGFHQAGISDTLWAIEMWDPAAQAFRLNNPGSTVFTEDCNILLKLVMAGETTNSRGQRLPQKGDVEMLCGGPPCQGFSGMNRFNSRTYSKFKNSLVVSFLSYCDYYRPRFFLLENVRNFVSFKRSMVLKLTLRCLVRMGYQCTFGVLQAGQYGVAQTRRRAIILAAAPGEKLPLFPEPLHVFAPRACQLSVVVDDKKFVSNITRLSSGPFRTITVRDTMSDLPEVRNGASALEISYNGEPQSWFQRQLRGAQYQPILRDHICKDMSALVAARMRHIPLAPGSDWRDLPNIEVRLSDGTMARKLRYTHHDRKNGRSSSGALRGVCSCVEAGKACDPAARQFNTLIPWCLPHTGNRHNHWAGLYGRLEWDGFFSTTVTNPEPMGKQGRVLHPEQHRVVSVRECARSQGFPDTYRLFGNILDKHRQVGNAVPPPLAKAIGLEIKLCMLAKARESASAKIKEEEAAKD
Sequence of human DNMT3A (DNMT3A-C) (Q9Y6K1 624-912): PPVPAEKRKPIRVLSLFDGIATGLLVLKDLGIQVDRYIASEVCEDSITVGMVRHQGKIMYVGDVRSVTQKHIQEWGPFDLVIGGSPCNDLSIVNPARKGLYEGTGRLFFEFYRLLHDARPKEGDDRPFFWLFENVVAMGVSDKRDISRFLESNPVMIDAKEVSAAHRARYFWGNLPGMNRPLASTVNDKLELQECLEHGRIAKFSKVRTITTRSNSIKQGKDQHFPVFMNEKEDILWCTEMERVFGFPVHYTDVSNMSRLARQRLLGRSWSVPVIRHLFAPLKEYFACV
Sequence of M.SssI (P15840 whole entry): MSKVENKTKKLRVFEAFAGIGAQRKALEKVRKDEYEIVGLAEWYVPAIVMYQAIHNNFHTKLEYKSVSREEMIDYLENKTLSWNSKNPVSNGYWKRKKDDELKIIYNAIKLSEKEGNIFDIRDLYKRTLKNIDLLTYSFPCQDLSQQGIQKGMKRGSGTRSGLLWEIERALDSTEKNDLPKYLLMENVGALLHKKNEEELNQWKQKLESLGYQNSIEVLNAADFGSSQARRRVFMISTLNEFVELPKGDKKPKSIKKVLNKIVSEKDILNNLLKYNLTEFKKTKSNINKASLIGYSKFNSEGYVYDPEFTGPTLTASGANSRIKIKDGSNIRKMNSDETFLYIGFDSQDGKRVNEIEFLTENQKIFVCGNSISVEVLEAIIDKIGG

Mechanism of inhibition towards SAM [1]: SAM-competitive
IC50 [2]: 1.8 ± 0.6 µM
Mechanism of inhibition towards DNA [3]: uncompetitive inhibition
IC50 [4]: 45 ± 7 µM
Molecule: Nc1ncnc2c1ncn2[C@@H]1O[C@H](C[C@@H](N)CC[C@H](N)C(=O)O)[C@@H](O)[C@H]1O [Sinefungin]

Molecule: C[S+](C)[O-] [DMSO]
Stimulation of DNMT1 activity ([5]; 1 to 10% (v/v) DMSO): < 10%
Effect on DNMT1 activity ([5]; 15 to 50% (v/v) DMSO): inhibition

Mechanism of inhibition towards SAM [1]: SAM non-competitive inhibitor
Mechanism of inhibition towards DNA [3]: uncompetitive behavior
Molecule: O=C1c2ccccc2OC(c2ccccc2)C1(Cl)[N+](=O)[O-] (stereo not drawn) [Compound 47, 3-chloro-3-nitroflavanone]

B1: DNA: biotinylated hemimethylated DNA duplex with 8 CpG, substrate of DNMT1 (Table 1) (nucleic acid)
sense: GATCGCCGATGCGCGAATCGCGATCGATGCGAT
antisense: ATCGCATCGATCGCGATTCGCGCATCGGCGATC
modifications: biotin; hemimethylated CpG; printed: 5′-GATmCGCmCGATGmCGmCGAATmCGmCGATmCGATGmCGAT
Km [6]: ~0.27 µM
